Source: PubChem (several laboratories)
Sampled rows, rich in hits. Any-hit rate of the full collection: about 2%.
PLC-gamma1 inh: blocks human PLC-gamma1 enzyme activity | hit rate 0.84% among 370,000 | P19174 | AID 720700 | purified PLC-gamma1, fluorogenic substrate, fluorescence | inhibition, % at 12.2 µM; in the data active = inhibition above about 9.5%
PLC-beta3 inh: inhibitors of human phospholipase C beta3 | Purified PLC-beta3, fluorogenic substrate, fluorescence | Q01970 | hit rate 0.18% among 370,000 | inhibition, % at 12.2 µM; in the data active = inhibition above about 11%;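 also: 0% = median of compound wells on plate and 100% = full blocker control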
VIM-2 inhibitor: blocks Pseudomonas aeruginosa VIM-2 metallo-beta-lactamase | AID 1527 | hit rate 0.89% among 290,000 | inhibition, % at 5.6 µM | purified VIM-2, nitrocefin hydrolysis, epi-absorbance fluorescence;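 active = inhibition above the mean of all tested compounds plus 3 SD, cutoff set per screening run, cut at about 7.5% in these data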;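 also: red hydrolysis product quenches plate fluorescence so inhibitors raise well fluorescence; 0% = enzyme with DMSO and 100% = DMSO without enzyme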
IMP-1 inh-1: blocks Pseudomonas aeruginosa IMP-1 metallo-beta-lactamase; purified IMP-1, nitrocefin hydrolysis, epi-absorbance fluorescence; inhibition, % at 5.6 µM; hit rate 0.45% among 290,000;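 active = inhibition above the mean plus 3 SD of all compounds in the same screening run, cut at about 4.5% in these data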;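 also: 0% = IMP-1 with DMSO and 100% = DMSO wells lacking enzyme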
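System: Purified IMP-1 | Read-out basis: Percent enzyme inhibition | Controls: IMP-1 with DMSO as 0%, enzyme-free DMSO as 100% | Replicates: One well per compound | Doses: 5.6 µM nominal single concentration | Detection: Epi-absorbance fluorescence, 480 nm excitation, 530 nm emission | Incubation: 25 °C, 15 min preincubation, 25 min reaction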
PvdQ inh: P. aeruginosa PvdQ acylase inhibition. inhibition, % at 10 µM. AID 488965. hit rate 0.063% among 340,000. purified PvdQ acylase, fluorescence plate reader; in the data active = inhibition above about 30%, passing the limit was not always enough;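 also: 0% = vehicle neutral wells and 100% = reference inhibitor wells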
IMP-1 inh-2: IMP-1 inhibition, counter-screen for VIM-2 inhibitors; shares compounds with VIM-2 inhibitor; purified IMP-1, nitrocefin hydrolysis, epi-absorbance fluorescence; inhibition, % at 5.6 µM; 1,300 tested, under 10 active; AID 1856; call rule not given here;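 also: 0% = enzyme with vehicle and 100% = vehicle without enzyme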
VIM-2 FRET ctr: counter-screen for VIM-2 inhibitors: epi-absorbance artifacts via FRET; shares compounds with VIM-2 inhibitor; purified VIM-2, CCF2 FRET substrate hydrolysis; inhibition, % at 5.6 µM; hit rate 23% among 1,300; AID 1857;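 active = inhibition above the mean of all tested compounds plus 3 SD, cut at about 19% in these data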;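 also: 0% = VIM-2 plus DMSO and 100% = no enzyme wells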
TEM-1 counter: TEM-1 inhibition, counter-screen for VIM-2 inhibitors. shares compounds with VIM-2 inhibitor. Purified TEM-1, nitrocefin hydrolysis, epi-absorbance fluorescence. inhibition, % at 5.6 µM. hit rate 3% among 1,300. AID 1866;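 active = inhibition above that campaign's mean inhibition plus 3 SD, cut at about 0.46% in these data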;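 also: 0% = TEM-1 with DMSO and 100% = TEM-1 with 100 µM potassium clavulanate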
Target sequence (P62593 whole entry, looked up): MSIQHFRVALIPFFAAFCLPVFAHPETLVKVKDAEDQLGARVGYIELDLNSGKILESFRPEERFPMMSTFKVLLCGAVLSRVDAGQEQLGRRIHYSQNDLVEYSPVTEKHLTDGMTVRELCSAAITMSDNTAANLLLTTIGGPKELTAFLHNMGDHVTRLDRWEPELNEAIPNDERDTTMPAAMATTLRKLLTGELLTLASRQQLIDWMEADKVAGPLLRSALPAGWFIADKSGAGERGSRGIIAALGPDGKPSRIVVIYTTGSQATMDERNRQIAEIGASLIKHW
VIM-2 inh conf: confirmation of P. aeruginosa VIM-2 metallo-beta-lactamase inhibitors | shares compounds with VIM-2 inhibitor | inhibition, % at 5.6 µM | purified VIM-2, nitrocefin hydrolysis, epi-absorbance | hit rate 96% among 1,300;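 active = inhibition of the VIM-2 beta-lactamase enzyme above about 11% from the earlier first-round screen, limit read from the data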;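 also: 0% = VIM-2 with DMSO and 100% = buffer wells without enzyme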
Numbers without * were called inactive; i = inactive; . = no result given.

SMILES	PLC-gamma1 inh	PLC-beta3 inh	VIM-2 inhibitor	IMP-1 inh-1	PvdQ inh	IMP-1 inh-2	VIM-2 FRET ctr	TEM-1 counter	VIM-2 inh conf
COC(=O)[C@]12C[C@H](CC(=O)N3CCSCC3)C(=O)N(Cc3ccc(Cl)cc3Cl)C1=C[C@H](C(C)(C)C)O[C@@H]2C	-2	3	.	.	.	.	.	.	.
COC(=O)[C@]12CCCCC=C1N(Cc1ccc(OC)cc1)C(=O)[C@@H]2CC(=O)NCC12CC3CC(CC(C3)C1)C2	6	5	.	.	.	.	.	.	.
O=C(c1cccc(C(=O)N2CCN(c3ccccc3F)CC2)c1)N1CCN(c2ccccc2F)CC1	1	3	-2	-4	8	.	.	.	.
CC(=O)N1CN(Cc2ccccn2)Cc2c1sc1c2CCCC1	-25	-36	-1	0	-12	.	.	.	.
CCc1cc(=O)oc2c3c(cc(OCC(=O)NCc4ccncc4)c12)OC(C)(C)CC3	i	i	16*	-2	-14	-2	-2	-1	27*
Cc1ccc2c(c1)c1nnc(SCC(=O)NC3CC3)nc1n2C	-1	-4	17*	-3	-15	-2	-1	-5	28*
CS(=O)(=O)N(Cc1ccc(C(=O)NC2CCCCC2O)cc1)c1ccccc1 (centres undefined)	2	-1	-1	-4	-11	.	.	.	.
c1ccc2c(c1)oc1c(Nc3ccc(CN4CCOCC4)cc3)ncnc12	-72	-81	15*	-1	-4	-3	-1	-7	25*
COc1cccc(N=C(N)N=C(N)N)c1	-1	-8	-1	-1	15	.	.	.	.
C=CCN1C(=O)[C@@H](CC(=O)NCc2ccccc2)[C@]2(C(=O)OC)CCCCC=C12	4	1	.	.	.	.	.	.	.
Cc1ccccc1CN1CCCCC(NC(=O)C2CCCC2)C1=O (centres undefined)	2	1	.	.	.	.	.	.	.
Cn1c(=O)n(C)c2cc(/C=N/N=C3/NC(=O)C(CC(=O)O)S3)ccc21 (centres undefined)	-2	-5	22*	-4	-1	-1	7	-4	37*
Cc1ccc(-c2cc(-c3nnc(SCC(=O)Nc4nccs4)n3N)[nH]n2)cc1	-1	0	.	.	.	.	.	.	.
CC(=O)O[C@@H]1C=C[C@@H](C#Cc2ccc(C(C)(C)C)cc2)O[C@@H]1COC(=O)Nc1ccccc1	2	7	.	.	.	.	.	.	.
COc1ccc2c(c1)[nH]c1c(=O)n(CCCn3ccnc3)cnc12	-1	0	14*	-4	-14	-3	-9	-5	38*
O=c1c2ccccc2nc2ccc(NCc3ccco3)nn12	-211	-243	1	1	-9	.	.	.	.
CCc1nc(N2CCN(C(=O)c3ccco3)CC2)c2oc3ccccc3c2n1	-15	-27	33*	-1	-9	-3	2	-7	41*
Cn1cc(-c2ccccc2C(=O)O)c(=O)c2cc(Cl)ccc21	-27	-40	13*	0	-14	-2	27*	0	18*
C=CCN1C(=O)[C@@H](CC(=O)NCc2cccs2)[C@]2(C(=O)OC)CCCCC=C12	1	-4	.	.	.	.	.	.	.
CCC1CCCCN1CCCNC(=O)c1cc2c(=O)oc3ccc(C)cc3c2s1 (centres undefined)	-6	-31	12*	0	-15	-3	5	-10	17*
COC(=O)[C@]12C[C@H](CC(=O)N3CCOCC3)C(=O)N(CCc3ccc(OC)c(OC)c3)C1=C[C@H](C1CCCC1)O[C@@H]2C	0	4	.	.	.	.	.	.	.
Cc1ccccc1C(=O)NC(=S)Nc1ccccc1N1CCCC1	-12	-20	15*	-4	-2	-3	9	-8	5
O=C(COc1ccccc1Cl)NC(=S)Nc1ccccc1N1CCCC1	-10	-30	18*	-1	-8	-2	20*	-6	5
CCc1cc2c(nc1CC)CCCN2S(=O)(=O)c1ccccc1	-4	1	.	.	.	.	.	.	.
CN(C)C(=O)NCCCC#Cc1ccccc1	-1	2	.	.	.	.	.	.	.
SMILES	PLC-gamma1 inh	PLC-beta3 inh	VIM-2 inhibitor	IMP-1 inh-1	PvdQ inh	IMP-1 inh-2	VIM-2 FRET ctr	TEM-1 counter	VIM-2 inh conf
Cc1ccccc1C1CCC2(CC1)CCN(CC[C@@H](O)c1ccccc1)C2=O (some centres undefined)	4	4	.	.	.	.	.	.	.
CC(=O)Nc1ccc(C(/C=C/c2ccccc2)Cc2ccccc2)cc1 (centres undefined)	-4	-6	.	.	.	.	.	.	.
O=C(COc1ccc2c3c(c(=O)oc2c1)CCC3)Nc1ccc(CN2CCOCC2)cc1	1	-4	18*	-4	-10	-3	0	-6	27*
Cc1noc(C)c1C(=O)Nc1ccccc1N1CCOCC1	1	-5	.	.	-8	.	.	.	.
Cc1cc(NCCCn2ccnc2)n2ncc(-c3ccc(Cl)cc3)c2n1	i	i	35*	-1	0	-2	-22	-6	50*
Cc1c(OC(C)C(=O)NCCCn2ccnc2)ccc2c3c(c(=O)oc12)CCC3 (centres undefined)	-80	-122	49*	-3	-9	-2	-3	-8	64*
Cn1c(=O)n(C)c2cc(/C=N/n3cnnc3)ccc21	-20	-32	15*	-3	-5	-3	1	-6	45*
COc1ccccc1Nc1c2ccccc2nc2ccccc12	-29	-45	24*	0	-5	-2	-3	-4	36*
COc1ccccc1C(=O)NNC(=O)c1cccc(F)c1	1	0	-3	-3	0	.	.	.	.
Cc1c(OCC(=O)N2CCC[C@@H]2C(=O)O)ccc2c3c(c(=O)oc12)CCC3	-12	-17	36*	-4	0	-3	51*	-10	37*
CNc1ccc(Br)cc(C(=O)/C=C/c2cccc(Cl)c2Cl)c1=O	-80	-120	-2	5.9*	-12	.	.	.	.
Cc1ccc2scc(CN3CCCC3)c2c1	1	-7	.	.	38*	.	.	.	.
COC(=O)c1cc(-c2ccccc2)on1	5	7	-3	-2	-2	.	.	.	.
Clc1ccc(-c2nnc3n2N=C(c2ccc(-c4ccccc4)cc2)CS3)c(Cl)c1	-1	3	.	.	.	.	.	.	.
O=[N+]([O-])c1ccccc1/C=N/n1c(C(F)(F)F)n[nH]c1=S	-3	-7	14*	-3	-12	-4	55*	-8	36*
O=P(O)(O)c1ccccc1OCCOCCOCCOCCOc1ccccc1P(=O)(O)O	-1	2	31*	-4	2	-2	60*	-4	44*
